Reference: paper PMC2877169 (Journal of medicinal chemistry, 2010)

How the values were obtained:
P450 enzymes = details: read-out: inhibition of P450 enzymes; previously reported weak inhibitor; cited from earlier work
T. cruzi amastigotes = experiment: T. cruzi amastigote growth; type: cell-based, Trypanosoma cruzi; details: relative to compound 1
[1] = target: rat protein farnesyltransferase (Rattus norvegicus, UniProt Q02293+Q04631); experiment: Rat protein farnesyltransferase inhibition assay; type: biochemical; details: for fold reduction in potency/affinity for protein farnesyltransferase compared to 1: relative to compound 1
[2] = target: recombinant Tc-L14DM (lanosterol 14α-demethylase) (Trypanosoma cruzi, UniProt Q7Z1V1); experiment: Binding to recombinant Tc-L14DM by difference optical spectroscopy
Chain of recombinant Tc-L14DM (lanosterol 14α-demethylase) (Q7Z1V1 whole entry): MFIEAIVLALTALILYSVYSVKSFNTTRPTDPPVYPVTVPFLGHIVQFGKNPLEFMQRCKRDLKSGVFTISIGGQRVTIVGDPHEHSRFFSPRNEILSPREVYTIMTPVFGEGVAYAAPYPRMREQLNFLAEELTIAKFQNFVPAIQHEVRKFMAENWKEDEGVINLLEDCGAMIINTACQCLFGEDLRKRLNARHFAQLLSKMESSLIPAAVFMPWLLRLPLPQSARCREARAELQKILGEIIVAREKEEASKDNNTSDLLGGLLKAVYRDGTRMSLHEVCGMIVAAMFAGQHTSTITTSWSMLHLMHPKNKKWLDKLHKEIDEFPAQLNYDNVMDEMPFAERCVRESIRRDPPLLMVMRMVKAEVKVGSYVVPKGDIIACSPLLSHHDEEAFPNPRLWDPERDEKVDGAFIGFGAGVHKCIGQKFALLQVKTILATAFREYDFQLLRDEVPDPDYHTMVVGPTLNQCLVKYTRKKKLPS
In short: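 Difference optical spectroscopy on recombinant T. cruzi lanosterol 14α-demethylase held at 1.4 μM, with test compound added at 200 nM – 2 uM; binding read from the difference spectra.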

fold reduction in potency/affinity for protein farnesyltransferase compared to 1 [1] | IC50 [1] | Compound | further results
100 fold | – | COC(c1ccc(Cl)cc1)(c1ccc2c(c1)c(-c1cccc(Cl)c1)cc(=O)n2C)c1cncn1C (stereo not shown) [Compound 3] | –
~ 500 fold | – | COC(c1ccc(Cl)cc1)(c1ccc2c(c1)c(-c1ccccc1)cc(=O)n2C)c1cncn1C (stereo not shown) [Compound 10] | –
~ 600 fold | – | COC(c1ccc(Cl)cc1)(c1ccc2c(c1)c(-c1cc(C)cc(C)c1)cc(=O)n2C)c1cncn1C (stereo not shown) [Compound 17] | –
– | 30 nM | CCn1cncc1C(O)(c1ccc(Cl)cc1)c1ccc2c(c1)c(-c1cccc(Cl)c1)cc(=O)n2C (stereo not shown) [Compound 27] | –

Second part, the molecule before the results:

Compound | fold reduction in potency/affinity for protein farnesyltransferase compared to 1 [1] | IC50 [1] | further results
Cn1cncc1[C@@](N)(c1ccc(Cl)cc1)c1ccc2c(c1)c(-c1cccc(Cl)c1)cc(=O)n2C [Compound 1, tipifarnib] | – | – | IC50 (P450 enzymes): > 10000 nM
COC(c1ccc(Cl)cc1)(c1ccc2c(c1)c(-c1cccc(Cl)c1C)cc(=O)n2C)c1cncn1C (stereo not shown) [Compound 2] | – | – | fold more potent at killing T. cruzi amastigotes than 1 (T. cruzi amastigotes): about 10 fold
COC(c1ccc(Cl)cc1)(c1ccc2c(c1)c(-c1c(F)cccc1F)cc(=O)n2C)c1cncn1C (stereo not shown) [Compound 16, 4-(2,6-Difluorophenyl)-6-((4-chlorophenyl)(methoxy)(1-methyl-1H-imidazol-5-yl)methyl)-1-methylquinolin-2(1H)-one] | – | – | Kd [2]: < 1400 nM
Cc1c(Cl)cccc1-c1cc(=O)n(C)c2ccc(C(O)(c3ccc(Cl)cc3)c3cncn3C)cc12 (stereo not shown) [Compound 20, 4-(3-Chloro-2-methylphenyl)-6-((4-chlorophenyl)(hydroxy)(1-methyl-1H-imidazol-5-yl)methyl)-1-methylquinolin-2(1H)-one] | – | 796 nM | –
CNC(c1ccc(Cl)cc1)(c1ccc2c(c1)c(-c1cccc(Cl)c1C)cc(=O)n2C)c1cncn1C (stereo not shown) [Compound 23, 4-(3-chloro-2-methylphenyl)-6-((4-chlorophenyl)(methylamino)(1-methyl-1H-imidazol-5-yl)methyl)-1-methylquinolin-2(1H)-one] | – | 957 nM | –
CCn1cncc1C(OC)(c1ccc(Cl)cc1)c1ccc2c(c1)c(-c1cccc(Cl)c1)cc(=O)n2C (stereo not shown) [Compound 26] | ~ 1,500 fold | – | –
